Test results as given in ChEMBL document CHEMBL1149064, “Tyrosinase inhibitors from Anacardium occidentale fruits” (J Nat Prod, 1994).
Calls of active or inactive are those of the source. The calls are words filed in the database; no cut-off is given here.

Experiments:
[1] = biological target: T1, Tyrosinase (Agaricus bisporus) (UniProt O42713); experiment: Inhibition of mushroom tyrosinase assessed as oxidation of L-DOPA at 0.8 mM
T1 sequence (whole entry): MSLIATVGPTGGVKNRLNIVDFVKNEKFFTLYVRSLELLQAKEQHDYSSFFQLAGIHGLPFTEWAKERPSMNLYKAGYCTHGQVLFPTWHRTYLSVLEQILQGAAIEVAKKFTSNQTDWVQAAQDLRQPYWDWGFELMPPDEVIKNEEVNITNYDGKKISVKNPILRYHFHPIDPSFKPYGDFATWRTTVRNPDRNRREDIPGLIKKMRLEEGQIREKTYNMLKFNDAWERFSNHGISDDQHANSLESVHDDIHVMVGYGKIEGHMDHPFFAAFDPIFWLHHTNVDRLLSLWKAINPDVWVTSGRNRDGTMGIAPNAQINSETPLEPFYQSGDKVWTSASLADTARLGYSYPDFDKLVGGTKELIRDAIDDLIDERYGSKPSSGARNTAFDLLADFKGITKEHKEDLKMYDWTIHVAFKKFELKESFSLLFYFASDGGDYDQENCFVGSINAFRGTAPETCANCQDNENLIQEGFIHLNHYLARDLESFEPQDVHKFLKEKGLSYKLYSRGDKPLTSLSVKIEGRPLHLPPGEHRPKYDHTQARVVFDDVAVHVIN

[2] = biological target: T1, Tyrosinase (Agaricus bisporus); experiment: Inhibition of mushroom tyrosinase assessed as oxidation of L-DOPA
[3] = biological target: T1, Tyrosinase (Agaricus bisporus); experiment: Inhibition of mushroom tyrosinase assessed as oxidation of L-DOPA by Lineweaver-Burke plot analysis
In short: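 Mushroom tyrosinase (138 units) added to L-DOPA (1 ml of 2.5 mM stock) plus sample (DMSO solution diluted 30-fold) in 0.1 M phosphate buffer pH 6.8, after 10 min at 25°. Initial linear rate of dopachrome formation read at 475 nm; double-reciprocal plot of 1/V (1/ΔA475 per min).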

[4] = biological target: T1, Tyrosinase (Agaricus bisporus); experiment: Inhibition of mushroom tyrosinase assessed as oxidation of L-DOPA preincubated for 5 mins before L-DOPA addition
In short: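 Enzyme (138 units) and sample pre-incubated in 0.1 M phosphate buffer pH 6.8 for 5 min at 25°. Then 0.4 ml of 6.3 mM L-DOPA stock added and the reaction followed at 475 nm for 4 min. Controls: no inhibitor with or without pre-incubation, and inhibitor without pre-incubation.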

| SMILES | inhibition [1] | Activity [2] | ID50 [2] | Activity [1] | Activity [3] | Activity [4] |
| --- | --- | --- | --- | --- | --- | --- |
| CCC/C=C\C/C=C\CCCCCCCc1cccc(O)c1C(=O)O | 15% | Dose-dependent effect | 6 mM |  |  |  |
| CCCCCCCCCCCCCCCc1cc(O)cc(O)c1 | 21% | Dose-dependent effect |  |  |  |  |
| CCC/C=C\C/C=C\CCCCCCCc1cc(O)c(C)c(O)c1 | 20% |  |  |  |  |  |
| Oc1cccc(O)c1 | 34% |  | 1.2 mM |  |  |  |
| CCCCCCCCCCCCCCCc1cccc(O)c1 |  |  |  | inactive |  |  |
| O=C(O)c1ccccc1O | 23% |  | 3.9 mM |  |  |  |
| C=CC/C=C\C/C=C\CCCCCCCc1cccc(O)c1C(=O)O (stereo in doubt; 8) | 15% | Dose-dependent effect | 4.2 mM |  |  |  |
| CCCCCC/C=C\CCCCCCCc1cc(O)c(C)c(O)c1 | 24% |  |  |  |  |  |
| C=CC/C=C\C/C=C\CCCCCCCc1cccc(O)c1C(=O)O (stereo in doubt; 5) | 45% | Dose-dependent effect | 1.1 mM |  | Active | Active |
| CCCCCC/C=C\CCCCCCCc1cccc(O)c1C(=O)O | 15% | Dose-dependent effect | 7.5 mM |  |  |  |
| C=CC/C=C\C/C=C\CCCCCCCc1cc(O)cc(O)c1 | 88% | Dose-dependent effect | 0.04 mM |  | Active | Active |
| C=CC/C=C\C/C=C\CCCCCCCc1cc(O)c(C)c(O)c1 | 16% |  |  |  |  |  |
| OC[C@H]1O[C@@H](Oc2ccc(O)cc2)[C@H](O)[C@@H](O)[C@@H]1O |  |  | 6.2 mM |  |  |  |
